Reference: ChEMBL document CHEMBL2390832, “Synthesis and activity evaluation of tilorone analogs as potential anticancer agents” (Eur J Med Chem, 2013)
Structures can show the parent of a compound that is named as a salt. Calls of active or inactive are those of the source. The rule behind the calls is not given here.

Experiments:
[1] = Anticancer activity against human Hep3B cells after 48 hrs by MTT assay; assay type: functional, cell-based, Hep 3B2
Method in brief: (§1)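 Cells seeded at 1 × 10⁴/well in DMEM with 10% FBS and left overnight at 37 °C, 5% CO₂. Five concentrations (1 µM–100 µM) diluted in DMEM were added and incubated for 48 h. MTT (10 µl of 5 mg/ml) was then added for 4 h at 37 °C. Formazan was dissolved in DMSO and absorbance read at 490 nm. At least three parallel runs; IC50 by regression analysis.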

HeLa [2] = experiment: Anticancer activity against human HeLa cells after 48 hrs by MTT assay; assay type: functional, cell-based; method in brief: as §1
A549 [3] = experiment: Anticancer activity against human A549 cells after 48 hrs by MTT assay; assay type: functional, cell-based; conditions: A549, 48 h; method in brief: as §1
Vero = experiment: Cytotoxicity against African green monkey Vero cells after 48 hrs by MTT assay; assay type: cell-based; conditions: Chlorocebus sabaeus; method in brief: as §1
HEK-293T = experiment: Cytotoxicity against human HEK293T cells after 48 hrs by MTT assay; assay type: cell-based; method in brief: as §1
HeLa [4] = experiment: Anticancer activity against human HeLa cells at =/> 100 uM after 48 hrs by MTT assay; assay type: functional, cell-based
A549 [5] = experiment: Anticancer activity against human A549 cells at =/> 100 uM after 48 hrs by MTT assay; assay type: functional, cell-based
Hep 3B2 = experiment: Anticancer activity against human Hep3B cells at =/> 100 uM after 48 hrs by MTT assay; assay type: functional, cell-based

CCN(CC)CCOc1ccc2c(c1)C(=O)c1cc(OCCCl)ccc1-2
IC50 [1]: > 100 µM | IC50 (HeLa [2]): > 100 µM | IC50 (A549 [3]): > 100 µM

O=C1c2cc(OCCn3ccnc3)ccc2-c2ccc(OCCn3ccnc3)cc21
IC50 [1]: > 100 µM | IC50 (HeLa [2]): > 100 µM | IC50 (A549 [3]): > 100 µM

CCN(CC)CC(O)COc1ccc2c(c1)C(=O)c1cc(OCC(O)CN(CC)CC)ccc1-2 (centres undefined)
IC50 [1]: 21.5 µM | IC50 (Vero): 48.6 µM | IC50 (HEK-293T): 56.4 µM | IC50 (HeLa [2]): 20.2 µM | IC50 (A549 [3]): 16 µM

O=C1c2cc(OCC(O)CN3CCCCC3)ccc2-c2ccc(OCC(O)CN3CCCCC3)cc21 (centres undefined)
IC50 [1]: 6.76 µM | IC50 (Vero): 13 µM | IC50 (HEK-293T): 17.9 µM | IC50 (HeLa [2]): 1.82 µM | IC50 (A549 [3]): 1.4 µM

CN(C)CC(O)COc1ccc2c(c1)C(=O)c1cc(OCC(O)CN(C)C)ccc1-2 (centres undefined)
IC50 [1]: 18.3 µM | IC50 (Vero): 20.9 µM | IC50 (HEK-293T): 28.3 µM | IC50 (HeLa [2]): 11.7 µM | IC50 (A549 [3]): 12.6 µM

CCCCNCCOc1ccc2c(c1)C(=O)c1cc(OCCNCCCC)ccc1-2
IC50 [1]: 3.34 µM | IC50 (Vero): 8.89 µM | IC50 (HEK-293T): 11 µM | IC50 (HeLa [2]): 2.21 µM | IC50 (A549 [3]): 2.65 µM

O=c1c(-c2ccc(OCCCBr)cc2)coc2cc(OCCCBr)ccc12
Activity (HeLa [4]): inactive | Activity (A549 [5]): inactive | Activity (Hep 3B2): inactive

CCCN(CCC)CC(O)COc1ccc(-c2coc3cc(OCC(O)CN(CCC)CCC)ccc3c2=O)cc1 (centres undefined)
IC50 [1]: 6.52 µM | IC50 (Vero): 35.5 µM | IC50 (HEK-293T): 39.6 µM | IC50 (HeLa [2]): 5.17 µM | IC50 (A549 [3]): 4.26 µM

O=c1c(-c2ccc(OCC(O)CN3CCCCC3)cc2)coc2cc(OCC(O)CN3CCCCC3)ccc12 (centres undefined)
IC50 [1]: 12 µM | IC50 (Vero): 18.5 µM | IC50 (HEK-293T): 20.2 µM | IC50 (HeLa [2]): 5.32 µM | IC50 (A549 [3]): 4.34 µM

CC(C)SCCOc1ccc2c(c1)C(=O)c1cc(OCCSC(C)C)ccc1-2
Activity (HeLa [4]): inactive | Activity (A549 [5]): inactive | Activity (Hep 3B2): inactive

CCOc1ccc2c(c1)C(=O)c1cc(OCCO)ccc1-2
Activity (HeLa [4]): inactive | Activity (A549 [5]): inactive | Activity (Hep 3B2): inactive

CC(C)(C)SCCOc1ccc2c(c1)C(=O)c1cc(OCCSC(C)(C)C)ccc1-2
Activity (HeLa [4]): inactive | Activity (A549 [5]): inactive | Activity (Hep 3B2): inactive

O=C1c2cc(OCCn3ccnn3)ccc2-c2ccc(OCCn3ccnn3)cc21
IC50 [1]: > 100 µM | IC50 (HeLa [2]): > 100 µM | IC50 (A549 [3]): > 100 µM

CCOc1ccc2c(c1)C(=O)c1cc(OCCCl)ccc1-2
Activity (HeLa [4]): inactive | Activity (A549 [5]): inactive | Activity (Hep 3B2): inactive

CCCN(CCC)CC(O)COc1ccc2c(c1)C(=O)c1cc(OCC(O)CN(CCC)CCC)ccc1-2 (centres undefined)
IC50 [1]: 9.43 µM | IC50 (Vero): 57.8 µM | IC50 (HEK-293T): 54 µM | IC50 (HeLa [2]): 6.78 µM | IC50 (A549 [3]): 7.42 µM

CC(C)NCCOc1ccc2c(c1)C(=O)c1cc(OCCNC(C)C)ccc1-2
IC50 [1]: 8.89 µM | IC50 (Vero): 14.8 µM | IC50 (HEK-293T): 13.8 µM | IC50 (HeLa [2]): 1.72 µM | IC50 (A549 [3]): 2.43 µM

CCN(CC)CCOc1ccc2c(c1)C(=O)c1cc(OCCN(CC)CC)ccc1-2 [TILORONE HYDROCHLORIDE]
IC50 [1]: 38.8 µM | IC50 (Vero): 89.5 µM | IC50 (HEK-293T): 76.4 µM | IC50 (HeLa [2]): 40 µM | IC50 (A549 [3]): 32.6 µM

O=c1c(-c2ccc(OCCCl)cc2)coc2cc(OCCCl)ccc12
Activity (HeLa [4]): inactive | Activity (A549 [5]): inactive | Activity (Hep 3B2): inactive

CCN(CC)CCOc1ccc(-c2coc3cc(OCCN(CC)CC)ccc3c2=O)cc1
IC50 [1]: 35.2 µM | IC50 (Vero): 102 µM | IC50 (HEK-293T): 107 µM | IC50 (HeLa [2]): 26.4 µM | IC50 (A549 [3]): 19.4 µM

CCN(CC)CC(O)COc1ccc(-c2coc3cc(OCC(O)CN(CC)CC)ccc3c2=O)cc1 (centres undefined)
IC50 [1]: 30.4 µM | IC50 (Vero): 60.1 µM | IC50 (HEK-293T): 52.9 µM | IC50 (HeLa [2]): 27.8 µM | IC50 (A549 [3]): 25 µM

CCOc1ccc2c(c1)C(=O)c1cc(OCCN(CC)CC)ccc1-2
IC50 [1]: 84.8 µM | IC50 (HeLa [2]): 107 µM | IC50 (A549 [3]): > 100 µM

O=C1c2cc(OCCn3cncn3)ccc2-c2ccc(OCCn3cncn3)cc21
IC50 [1]: > 100 µM | IC50 (HeLa [2]): > 100 µM | IC50 (A549 [3]): > 100 µM

CCCNCCOc1ccc2c(c1)C(=O)c1cc(OCCNCCC)ccc1-2
IC50 [1]: 5.17 µM | IC50 (Vero): 8.47 µM | IC50 (HEK-293T): 8.59 µM | IC50 (HeLa [2]): 2.73 µM | IC50 (A549 [3]): 2.96 µM

CC(C)(C)NCCOc1ccc2c(c1)C(=O)c1cc(OCCNC(C)(C)C)ccc1-2
IC50 [1]: 20.1 µM | IC50 (Vero): 25.3 µM | IC50 (HEK-293T): 19.8 µM | IC50 (HeLa [2]): 9.17 µM | IC50 (A549 [3]): 7.86 µM

CCN(CC)CCCOc1ccc(-c2coc3cc(OCCCN(CC)CC)ccc3c2=O)cc1
IC50 [1]: 76.1 µM | IC50 (HeLa [2]): 82.4 µM | IC50 (A549 [3]): 73.5 µM

CCOc1ccc2c(c1)C(=O)c1cc(OCCN(C)C)ccc1-2
IC50 [1]: > 100 µM | IC50 (HeLa [2]): > 100 µM | IC50 (A549 [3]): > 100 µM

CN(C)CCCOc1ccc(-c2coc3cc(OCCCN(C)C)ccc3c2=O)cc1
IC50 [1]: 24.4 µM | IC50 (Vero): 34.9 µM | IC50 (HEK-293T): 41.9 µM | IC50 (HeLa [2]): 22.2 µM | IC50 (A549 [3]): 20.6 µM
